According to ChEMBL document CHEMBL1124841, “Chalcones: a new class of antimitotic agents” (1990):

How the values were obtained:
[1] = test system: HeLa; test: In vitro antimitotic activity against HeLa cells after 6 hours exposure; assay type: functional, Homo sapiens
Outline: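 Asynchronous HeLa cells were exposed to compound continuously for 6 h. Mitotic index (cells in mitosis/cells counted) was scored on about 300 cells counted across three fields. The equivalent dose (ED) is the concentration giving the same mitotic index as the colchicine standard at 0.05 µg/mL.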

[2] = test system: HeLa; test: In vitro antimitotic activity against HeLa cells after 1 hr exposure to the compound; assay type: functional, Homo sapiens
Outline: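 HeLa cells exposed to compound for 1 h, washed in fresh medium, then kept 18 h in compound-free medium. Mitotic index (cells in mitosis/cells counted) scored as in the 6-h test. The reported equivalent dose (ED) is the concentration giving the same mitotic index as vinblastine at 0.06 µg/mL.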

[3] = test system: B16; test: The ratio of survival time for treated divided by survival time of control x 100 at a dose of […] in B16 melanoma cells; assay type: functional, Mus musculus
[4] = test system: B16; test: The ratio of survival time for treated divided by survival time of control x 100 at a dose of 25 mg/kg in B16 melanoma cells; assay type: functional, Mus musculus
Outline: (§1)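 Mice inoculated ip on day 0 with 1 × 10^5 L1210 leukemia or B16 melanoma cells. Compounds given ip once daily on days 1-9, suspended or dissolved in 5% PVP. Survival time recorded and averaged per group. Value is mean survival of treated over control × 100.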

[5] = test system: L1210; test: The ratio of survival time for treated divided by survival time of control x 100 at a dose of […] in L1210 leukemia cells; assay type: functional, Mus musculus
[6] = test system: L1210; test: The ratio of survival time for treated divided by survival time of control x 100 at a dose of 25 mg/kg in L1210 leukemia cells; assay type: functional, Mus musculus; outline: as §1
[7] = test system: L1210; test: The ratio of survival time for treated divided by survival time of control x 100 at a dose of 50 mg/kg in L1210 leukemia cells; assay type: functional, Mus musculus; outline: as §1
[8] = test system: L1210; test: The ratio of survival time for treated divided by survival time of control x 100 at a dose of 6.25 mg/kg in L1210 leukemia cells; assay type: functional, Mus musculus; outline: as §1
[9] = test system: B16; test: The ratio of survival time for treated divided by survival time of control x 100 at a dose of 0.2 mg/kg in B16 melanoma cells; assay type: functional, Mus musculus; outline: as §1
[10] = test system: L1210; test: The ratio of survival time for treated divided by survival time of control x 100 at a dose of 0.2 mg/kg in L1210 leukemia cells; assay type: functional, Mus musculus; outline: as §1
[11] = test system: B16; test: The ratio of survival time for treated divided by survival time of control x 100 at a dose of 100 mg/kg in B16 melanoma cells; assay type: functional, Mus musculus; outline: as §1

Row | Compound | ED [1] [µg/mL] | also measured
1 | COc1ccc(C(=O)/C=C/c2ccc(NC(C)=O)cc2)cc1 | 3.1 | 
2 | CCCCOc1ccc(/C=C/C(=O)c2cc(OC)c(OC)c(OC)c2)cc1 | >25 | 
3 | COc1cc(C(=O)/C=C/c2ccc(N)cc2)cc(OC)c1OC | 0.15 | 
4 | COc1ccccc1C(=O)/C=C/c1ccc(N(C)C)cc1 | 0.15 | ED [2]: 6.25 µg/mL
5 | O=C(/C=C/c1ccccc1)c1ccccc1 [CHALCONE] | 3.1 | 
6 | CCN(CC)c1ccc(/C=C/C(=O)c2ccc(OC)c(OC)c2OC)cc1 | 0.15 | 
7 | COc1ccc(OC)c(C(=O)/C=C/c2ccc(NC(C)=O)cc2)c1 | 6.25 | 
8 | COc1cc(OC)c(C(=O)/C=C/c2ccc(NC(C)=O)cc2)c(OC)c1 | 3.1 | 
9 | COc1cc(C(=O)/C=C/c2cccc(N(C)C)c2)cc(OC)c1OC | >100 | 
10 | COc1ccc(OC)c(C(=O)/C(Cl)=C/c2ccc(N(C)C)cc2)c1 | 0.015 | 
11 | COc1cc(C(=O)C#Cc2ccccc2)cc(OC)c1OC | >6.25 | 
12 | COc1ccc(OC)c(C(=O)/C(C)=C/c2ccc(N(C)C)cc2)c1 | 0.0038 | T/C [3]: 146%; T/C [4]: 183%; ED [2]: 0.06 µg/mL; T/C [5]: 137%; T/C [6]: 146%; T/C [7]: 154%; T/C [8]: 126%
13 | COc1cc(C(=O)/C(Br)=C/c2ccc(N(C)C)cc2)cc(OC)c1OC | 0.0038 | ED [2]: 1.5 µg/mL
14 | CCOc1ccc(/C=C/C(=O)c2cc(OC)c(OC)c(OC)c2)cc1 | 0.15 | 
15 | COc1cc(C(=O)/C=C/c2ccc(Br)cc2)cc(OC)c1OC | 0.015 | 
16 | COc1cc(C(=O)/C=C/c2ccc(F)cc2)cc(OC)c1OC | >25 | 
17 | COc1ccc(C(=O)/C(C)=C/c2ccccc2)c(OC)c1OC |  | ED [2]: 6.25 µg/mL
18 | COc1cc(C(=O)/C=C/c2ccc(N3CCOCC3)cc2)cc(OC)c1OC | 6.25 | 
19 | COc1ccc(C(=O)/C=C/c2ccc(N(C)C)cc2)cc1OC | 3.1 | 
20 | COc1ccc(C(=O)/C=C/c2ccc(NC(C)=O)cc2)c(OC)c1OC | 3.1 | 
21 | COc1cc(C(=O)/C=C/c2cccc(NC(C)=O)c2)cc(OC)c1OC | >100 | 
22 | CCCCNc1ccc(/C=C/C(=O)c2cc(OC)c(OC)c(OC)c2)cc1 | 6.25 | 
23 | CCN(CC)c1ccc(/C=C(\C)C(=O)c2ccc(OC)c(OC)c2OC)cc1 | 25 | 
24 | CO/N=C(\C=C\c1ccc(N(C)C)cc1)c1cc(OC)c(OC)c(OC)c1 | 0.3 | 
25 | COc1cc(C(=O)/C=C/c2cccc(N)c2)cc(OC)c1OC | 0.15 | 

Row | Compound | ED [1] [µg/mL] | also measured
26 | COc1ccc(C(=O)/C(Cl)=C/c2ccc(N(C)C)cc2)c(OC)c1OC | 0.015 | 
27 | COc1cc(C(=O)/C=C/c2ccc(C#N)cc2)cc(OC)c1OC | 3.1 | 
28 | CC(=O)Nc1ccc(/C=C/C(=O)c2ccc(C#N)cc2)cc1 | 25 | 
29 | CC(=O)Nc1ccc(/C=C/C(=O)c2ccc(C(N)=O)cc2)cc1 | 3.1 | 
30 | COc1cc(C(=O)/C=C/c2ccccc2C(F)(F)F)cc(OC)c1OC | 100 | 
31 | COc1ccc(C(=O)/C=C/c2cccs2)c(OC)c1OC | 3.1 | 
32 | CC(=O)Nc1ccc(/C=C/C(=O)c2cccc(Cl)c2)cc1 | >100 | 
33 | COc1cc(C(=O)/C=C/c2ccc(C(F)(F)F)cc2)cc(OC)c1OC | 6.25 | 
34 | COc1cc(C(=O)/C=C/c2ccc(SC)cc2)cc(OC)c1OC | 0.3 | 
35 | COc1cc(C(O)/C=C/c2ccc(N(C)C)cc2)cc(OC)c1OC (stereo not given) | 3.1 | 
36 | CCN(CC)c1ccc(/C=C(\C)C(=O)c2cc(OC)c(OC)c(OC)c2)cc1 | 0.0075 | 
37 | COc1cc(C(=O)/C=C/c2cccs2)cc(OC)c1OC | 3.1 | 
38 | COc1cc(C(=O)/C=C/c2ccc([S+](C)[O-])cc2)cc(OC)c1OC (stereo not given) | >100 | 
39 | COc1cc(C(=O)/C=C/C=C/c2ccc(N(C)C)cc2)cc(OC)c1OC | 3.1 | 
40 | COc1cc2c(c(OC)c1OC)-c1ccc(OC)c(=O)cc1[C@@H](NC(C)=O)CC2 [COLCHICINE] | 0.05 | 
41 | COc1cc(C(=O)/C=C(\C)c2ccc(N(C)C)cc2)cc(OC)c1OC | >100 | 
42 | COc1ccc(OC)c(C(=O)/C=C/c2ccc(N(C)C)cc2)c1 | 0.0075 | ED [2]: 1.5 µg/mL
43 | CCN(CC)c1ccc(/C=C/C(=O)c2cc(OC)c(OC)c(OC)c2)cc1 | 0.0075 | 
44 | COc1cc(C(=O)/C=C/c2ccc([N+](=O)[O-])cc2)cc(OC)c1OC | 25 | 
45 | COc1ccc(C(=O)/C=C/c2ccc(N(C)C)cc2)c(OC)c1 | 6.25 | 
46 | COC(=O)Nc1ccc(/C=C/C(=O)c2cc(OC)c(OC)c(OC)c2)cc1 | 3.1 | 
47 | COc1cc(C(=O)/C=C(\C)c2ccc(N)cc2)cc(OC)c1OC | 0.3 | 
48 | CC(=O)Nc1ccc(/C=C/C(=O)c2cccc(C(F)(F)F)c2)cc1 | 25 | 
49 | CCc1cccc(C(=O)/C=C/c2ccc(NC(C)=O)cc2)c1 | >100 | 
50 | COc1cc(C(=O)/C=C/c2ccc(N(C)C)cc2C)cc(OC)c1OC | 0.0075 | 

Row | Compound | ED [1] [µg/mL] | also measured
51 | COc1cc(C(=O)/C=C/c2ccco2)cc(OC)c1OC | 5 | 
52 | COc1cc(C(=O)/C=C/c2cccc([N+](=O)[O-])c2)cc(OC)c1OC | >100 | 
53 | COc1cc(C(=O)/C=C/c2ccc(N(C)C)cc2)cc(OC)c1O | 3.1 | 
54 | COc1cc(C(=O)/C=C/c2ccc(C(C)(C)C)cc2)cc(OC)c1OC | 2.5 | 
55 | COc1ccc(C(=O)/C=C/c2ccc(N(C)C)cc2)c(OC)c1OC | 0.015 | 
56 | COc1cc(C(=O)/C=C/c2ccncc2)cc(OC)c1OC | 25 | 
57 | COc1cc(C(=O)/C=C/c2ccc(N(C)C)cc2)cc(OC)c1OC | 0.015 | ED [2]: 12.5 µg/mL
58 | COc1cc(C(=O)/C(C)=C/c2ccc(N(C)C)cc2)cc(OC)c1OC | 0.019 | ED [2]: 0.3 µg/mL
59 | COc1cc(C(=O)/C=C/c2ccc(OC(C)C)cc2)cc(OC)c1OC | >25 | 
60 | COc1cc(C(=O)CCc2ccc(N(C)C)cc2)cc(OC)c1OC | 3.1 | 
61 | COc1cc(C(=O)/C=C(\C)c2ccccc2)cc(OC)c1OC | 3.1 | 
62 | CCN(CC)c1ccc(/C=C(\C)C(=O)c2cc(OC)ccc2OC)cc1 | 0.15 | 
63 | CC[C@]1(O)C[C@@H]2CN(CCc3c([nH]c4ccccc34)[C@@](C(=O)OC)(c3cc4c(cc3OC)N(C)[C@H]3[C@@](O)(C(=O)OC)[C@H](OC(C)=O)[C@]5(CC)C=CCN6CC[C@]43[C@@H]65)C2)C1 [VINBLASTINE] | 0.0015 | T/C [9]: 180%; T/C [10]: 140%
64 | COc1cc(/C=C/C(=O)c2ccc(N(C)C)cc2)cc(OC)c1OC | 0.15 | 
65 | COc1ccc(C(=O)/C(C)=C/c2ccc(N(C)C)cc2)c(OC)c1OC | 1.5 | T/C [4]: 190%; T/C [6]: 121%; T/C [7]: 138%
66 | COc1cc(C(=O)/C(Cl)=C/c2ccc(N(C)C)cc2)cc(OC)c1OC | 3.1 | 
67 | COc1cc(C(=O)/C=C/c2ccc(NC(C)=O)cc2)cc(OC)c1OC | 3.1 | 
68 | CC/C(=C\c1ccc(N(C)C)cc1)C(=O)c1ccc(OC)c(OC)c1OC | 0.15 | 
69 | COc1ccc(C(=O)/C(Br)=C/c2ccc(N(C)C)cc2)c(OC)c1OC | 0.15 | T/C [11]: 192%; ED [2]: 6.25 µg/mL; T/C [6]: 145%; T/C [7]: 140%
70 | COc1cc(C(=O)/C=C/c2ccccc2)cc(OC)c1OC | 0.15 | 
71 | COc1ccc(C(=O)/C=C/c2ccc(N(C)C)cc2C)c(OC)c1OC | 3.1 | 
72 | COc1ccc(OC)c(C(=O)/C(Br)=C/c2ccc(N(C)C)cc2)c1 | 0.0075 | 
73 | CC(=O)Nc1ccc(/C=C/C(=O)c2ccc(C(C)(C)C)cc2)cc1 | 0.25 | 
74 | COc1cc(/C=C/C(=O)c2ccccc2)cc(OC)c1OC | >25 | 
